Test results as given in ChEMBL document CHEMBL1124597, “Quinones. 4. Novel eicosanoid antagonists: synthesis and pharmacological evaluation” (J Med Chem, 1989).

Legend:
Oryctolagus cuniculus [1] = species: Oryctolagus cuniculus; experiment: In vitro percent inhibition against U-44,069 (10e-7 M) induced contraction of rabbit aorta at 10e-5 M concentration.; assay type: functional
Summary of the method: (§1)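 Rabbit aortic strips (2-3 mm × 3 cm) in Krebs-Henseleit, 37 °C, 95% O2/5% CO2, 2 g resting tension, isometric recording. Drugs (final 10⁻⁵ to 10⁻⁸ M, 0.01% DMSO) added 10 min before U-44069 (2-6 nM, about 50% of the 30 mM KCl contraction). Percent inhibition, or concentration reducing contraction by 50%; duplicate means.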

Oryctolagus cuniculus [2] = species: Oryctolagus cuniculus; experiment: In vitro concentration that reduced U-44069-induced contraction of the rabbit aorta by 50%; assay type: functional; summary of the method: as §1
Oryctolagus cuniculus [3] = species: Oryctolagus cuniculus; experiment: In vitro percent inhibition against U-44,069 (10e-7 M) induced contraction of rabbit aorta at 10e-6 M concentration; assay type: functional; summary of the method: as §1
Cavia porcellus [4] = experiment: In vivo percentage of inhibition against LTD -induced bronchoconstriction in guinea pig at a concentration of 0.08 mg/kg after 1 hour of oral administration; assay type: functional
Summary of the method: (§2)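 Urethane-anesthetized (1.5 g/kg ip) guinea pigs given gallamine (1 mg/kg iv); bronchoconstriction measured by Konzett-Rössler overflow. Challenge was U-46619, LTD4 or PAF at 10 μg/kg iv, or IgG1-mediated in animals sensitized ip with egg albumin (1 mg/kg)/FCA and used 3 weeks later. Drug given orally in 5% gum arabic 1 h before challenge; n = 8. ID50 = dose giving 50% inhibition.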

Cavia porcellus [5] = experiment: In vivo percentage of inhibition against LTD -induced bronchoconstriction in guinea pig at a concentration of 0.31 mg/kg after 1 hour of oral administration; assay type: functional
Summary of the method: (§3)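 Guinea pigs were challenged iv with LTD4, PAF or U-46619, each at 10 µg/kg. Bronchoconstriction was measured by the Konzett-Rössler overflow method, as for the sensitized animals (urethane 1.5 g/kg ip, gallamine 1 mg/kg iv). Drug suspended in 5% gum arabic was dosed orally 1 h before spasmogen; eight animals per group; percent inhibition of bronchoconstriction.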

Cavia porcellus [6] = experiment: In vivo percentage of inhibition against LTD -induced bronchoconstriction in guinea pig at a concentration of 1.25 mg/kg after 1 hour of oral administration; assay type: functional; summary of the method: as §2
Cavia porcellus [7] = experiment: In vivo percentage of inhibition against LTD -induced bronchoconstriction in guinea pig at a concentration of 5 mg/kg after 1 hour of oral administration; assay type: functional; summary of the method: as §2
Cavia porcellus [8] = experiment: In vivo percentage of inhibition against U-46619 -induced bronchoconstriction in guinea pig at a concentration of 0.08 mg/kg after 1 hour of oral administration; assay type: functional; summary of the method: as §2
Cavia porcellus [9] = experiment: In vivo percentage of inhibition against U-46619 -induced bronchoconstriction in guinea pig at a concentration of 0.31 mg/kg after 1 hour of oral administration; assay type: functional; summary of the method: as §3
Cavia porcellus [10] = experiment: In vivo percentage of inhibition against U-46619-induced bronchoconstriction in guinea pig at a concentration of 1.25 mg/kg after 1 hour of oral administration; assay type: functional; summary of the method: as §2
Cavia porcellus [11] = species: Cavia porcellus; experiment: In vitro concentration that reduced U-44069-induced aggregation of guinea pig platelets by 50%; assay type: functional
Summary of the method: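 PRP from conscious male guinea pigs, blood taken by cardiac puncture into 3.15% citrate (1:9); platelets adjusted to 450 000/μL. PRP preincubated 2 min at 37 °C, then incubated 2 min with U-44069 at a concentration giving submaximal aggregation. IC50 = antagonist concentration reducing aggregation by 50%.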

Oryctolagus cuniculus [12] = species: Oryctolagus cuniculus; experiment: In vitro concentration that reduced U-44069-induced contraction of the rabbit aorta; assay type: functional; conditions: read-out: pA2 (converted); summary of the method: as §1
Cavia porcellus [13] = species: Cavia porcellus; experiment: In vitro concentration that reduced U-46619-induced contraction of guinea pig lung; conditions: read-out: pA2 (converted)
Oryctolagus cuniculus [14] = species: Oryctolagus cuniculus; experiment: In vitro percent inhibition against U-44,069 (10e-7 M) induced contraction of rabbit aorta at 10e-7 M concentration; assay type: functional; summary of the method: as §1
Cavia porcellus [15] = experiment: In vivo percentage of inhibition against IgG1 -induced bronchoconstriction in guinea pig at a concentration of 5 mg/kg after 1 hour of oral administration; assay type: functional; summary of the method: as §2
Cavia porcellus [16] = experiment: In vivo percentage of inhibition against PAF -induced bronchoconstriction in guinea pig at a concentration of 0.31 mg/kg after 1 hour of oral administration; assay type: functional; summary of the method: as §3
Cavia porcellus [17] = experiment: In vivo percentage of inhibition against PAF-induced bronchoconstriction in guinea pig at a concentration of 1.25 mg/kg after 1 hour of oral administration; assay type: functional; summary of the method: as §2
Cavia porcellus [18] = experiment: In vivo percentage of inhibition against PAF-induced bronchoconstriction in guinea pig at a concentration of 5 mg/kg after 1 hour of oral administration; assay type: functional; summary of the method: as §2
Cavia porcellus [19] = experiment: In vivo percentage of inhibition against IgG1 -induced bronchoconstriction in guinea pig at a concentration of 1.25 mg/kg after 1 hour of oral administration; assay type: functional; summary of the method: as §2
Cavia porcellus [20] = experiment: In vivo percentage of inhibition against IgG1 -induced bronchoconstriction in guinea pig at a concentration of 0.31 mg/kg after 1 hour of oral administration; assay type: functional
Summary of the method: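 Guinea pigs sensitized ip with egg albumin (1 mg/kg) emulsified in Freund's complete adjuvant. Three weeks later, animals whose sera at 1:1000 gave a positive 3-h passive cutaneous anaphylaxis were used. Under urethane (1.5 g/kg ip) and gallamine (1 mg/kg iv), IgG1-mediated bronchoconstriction was measured by Konzett-Rössler overflow. Drug in 5% gum arabic was given orally 1 h before challenge; eight animals per group.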

Cavia porcellus [21] = experiment: In vivo inhibition against IgG1-induced bronchoconstriction in guinea pig; assay type: functional; conditions: read-out: ID50 (the source's name); summary of the method: as §2
Cavia porcellus [22] = experiment: In vivo inhibition against LTD-induced bronchoconstriction in guinea pig; assay type: functional; conditions: read-out: ID50 (the source's name); summary of the method: as §2
Cavia porcellus [23] = experiment: In vivo inhibition against U-46619-induced bronchoconstriction in guinea pig; assay type: functional; conditions: read-out: ID50 (the source's name); summary of the method: as §2
Cavia porcellus [24] = species: Cavia porcellus; experiment: In vitro concentration that reduced U-46619-induced contraction of guinea pig lung; conditions: read-out: pA2 (converted); remark: listed apart in the source

| Structure (SMILES) | IC50 (Oryctolagus cuniculus [2]) [nM] | Inhibition (Oryctolagus cuniculus [1]) [%] | Inhibition (Oryctolagus cuniculus [3]) [%] | other results |
| --- | --- | --- | --- | --- |
| CC1=C(C)C(=O)C(C(CCCC#CC(=O)O)c2ccccc2)=C(C)C1=O (stereo not given) | – | 72 | – | – |
| CC1=C(C)C(=O)C([C@H](CCCCCC(=O)O)c2ccccc2)=C(C)C1=O | – | – | – | inhibition in vivo at 0.08 mg/kg (Cavia porcellus [4]): 12%; inhibition in vivo at 0.31 mg/kg (Cavia porcellus [5]): 85%; inhibition in vivo at 1.25 mg/kg (Cavia porcellus [6]): 85%; inhibition in vivo at 5 mg/kg (Cavia porcellus [7]): 80%; inhibition in vivo at 0.08 mg/kg (Cavia porcellus [8]): 72%; inhibition in vivo at 0.31 mg/kg (Cavia porcellus [9]): 75%; inhibition in vivo at 1.25 mg/kg (Cavia porcellus [10]): 93%; IC50 (Cavia porcellus [11]): 120 nM; Kb (Oryctolagus cuniculus [12]): 2.51 nM; Kb (Cavia porcellus [13]): 1.58 nM |
| CC1=C(C)C(=O)C(C(CCCCCCO)c2ccccc2)=C(C)C1=O (stereo not given) | – | 0 | – | – |
| CC1=C(C)C(=O)C(C(CCCCCCCCC(=O)O)c2ccccc2)=C(C)C1=O (stereo not given) | – | 41 | – | – |
| COC1=C(OC)C(=O)C(C(CCCCCC(=O)O)c2ccccc2)=C(C)C1=O (stereo not given) | – | 0 | – | – |
| COC1=C(OC)C(=O)C(C(CCCCCC(=O)O)c2ccc(F)cc2)=C(C)C1=O (stereo not given) | 3200 | 99 | 0 | – |
| CC1=C(C)C(=O)C(C(CCCCCC(=O)O)c2cccc(C(F)(F)F)c2)=C(C)C1=O (stereo not given) | – | 64 | – | – |
| CC1=C(C)C(=O)C(C(CCCCC(C)(C)C(=O)O)c2ccccc2)=C(C)C1=O (stereo not given) | – | 12 | – | – |
| CC1=C(C(CCCCCC(=O)O)c2ccc(F)cc2)C(=O)c2ccccc2C1=O (stereo not given) | – | 100 | 100 | Inhibition (Oryctolagus cuniculus [14]): 78% |
| CC1=C(C)C(=O)C(C(CCCCCc2nnn[nH]2)c2ccccc2)=C(C)C1=O (stereo not given) | – | 2 | – | – |
| CC1=C(C)C(=O)C(C(CCCCCC(N)=O)c2ccccc2)=C(C)C1=O (stereo not given) | – | 6 | – | – |

Second part, led by results:

| IC50 (Oryctolagus cuniculus [2]) [nM] | Structure (SMILES) | Inhibition (Oryctolagus cuniculus [1]) [%] | Inhibition (Oryctolagus cuniculus [3]) [%] | other results |
| --- | --- | --- | --- | --- |
| 1900 | CC1=C(C)C(=O)C(C(CCCCCC(=O)O)c2cccc(F)c2)=C(C)C1=O (stereo not given) | 100 | 31 | – |
| 760 | CC1=C(C)C(=O)C(C(CCCCCC(=O)O)c2cccs2)=C(C)C1=O (stereo not given) | 100 | 65 | Inhibition (Oryctolagus cuniculus [14]): 0% |
| 3400 | CC1=C(C)C(=O)C(C(CCCCCCCC(=O)O)c2ccccc2)=C(C)C1=O (stereo not given) | 94 | 0 | – |
| 1400 | COC(=O)CCCCCC(C1=C(C)C(=O)C(C)=C(C)C1=O)c1ccccc1 (stereo not given) | 95 | 36 | – |
| 100 | CC1=C(C)C(=O)C(C(CCCCCC(=O)O)c2ccccc2)=C(C)C1=O (stereo not given) [SERATRODAST] | 99 | 99 | inhibition in vivo at 5 mg/kg (Cavia porcellus [15]): 91%; inhibition in vivo at 0.08 mg/kg (Cavia porcellus [4]): 24%; inhibition in vivo at 0.31 mg/kg (Cavia porcellus [5]): 58%; inhibition in vivo at 1.25 mg/kg (Cavia porcellus [6]): 77%; inhibition in vivo at 5 mg/kg (Cavia porcellus [7]): 94%; inhibition in vivo at 0.31 mg/kg (Cavia porcellus [16]): 66%; inhibition in vivo at 1.25 mg/kg (Cavia porcellus [17]): 94%; inhibition in vivo at 5 mg/kg (Cavia porcellus [18]): 85%; inhibition in vivo at 0.08 mg/kg (Cavia porcellus [8]): 31%; inhibition in vivo at 0.31 mg/kg (Cavia porcellus [9]): 89%; inhibition in vivo at 1.25 mg/kg (Cavia porcellus [10]): 90%; inhibition in vivo at 1.25 mg/kg (Cavia porcellus [19]): 85%; inhibition in vivo at 0.31 mg/kg (Cavia porcellus [20]): 71%; ED50 (Cavia porcellus [21]): 0.2 mg/kg; ED50 (Cavia porcellus [22]): 0.19 mg/kg; ED50 (Cavia porcellus [23]): 0.13 mg/kg; IC50 (Cavia porcellus [11]): 350 nM; Kb (Oryctolagus cuniculus [12]): 5.25 nM; Inhibition (Oryctolagus cuniculus [14]): 49%; Kb (Cavia porcellus [24]): 5.13 nM |
| 1000 | CC1=C(C)C(=O)C(C(CCCCCC(=O)O)c2ccc(C)cc2)=C(C)C1=O (stereo not given) | 100 | 50 | – |
| 280 | CC1=C(C)C(=O)C(C(CCCCCC(=O)O)c2ccc(Cl)cc2)=C(C)C1=O (stereo not given) | 100 | 91 | Inhibition (Oryctolagus cuniculus [14]): 17% |
| 1700 | CC1=C(C)C(=O)C(C(CCCCCC(=O)O)c2ccc(Br)cc2)=C(C)C1=O (stereo not given) | 94 | 36 | – |
